pIC50: −log10 of the molar value. ≈ marks a conversion by molar mass, not a printed value. Calls of active or inactive are those of the source. The calls are words filed in the database; no cut-off is given here.
What was measured:
[1] = Solubility of the compound in 0.1N HCl; assay type: physicochemical
Salmonella typhimurium [2] = test: Genotoxicity in Salmonella typhimurium TA1535 by Ames test; assay type: toxicity, organism-based; details: salmonella enterica subsp. enterica serovar typhimurium
Hamster [3] = test: Antiatherosclerotic activity in Bio F1B hamster model of diet-induced atherosclerosis assessed as reduction in total plasma cholesterol at 10 mg/kg/day added to chow pellets relative to control; assay type: functional, Cricetinae; design: scale not given: the % may be the effect or the level left
In short: (§1)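 Male Bio F1B hamsters (8 weeks old) were fed CE-2 chow with 0.3% cholesterol and 10% coconut oil for 10 weeks, with compound mixed into the chow (n=7 per dose; reference group n=6). Plasma TC was measured by enzymatic kit. Aorta was perfusion-fixed with 4% paraformaldehyde under pentobarbital anaesthesia, opened and stained with oil red O, and lipid area was measured by image analysis. Results are % of control ± SD, analysed by Dunnett's test.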

Salmonella typhimurium [4] = test: Genotoxicity in Salmonella typhimurium TA98 by Ames test; assay type: toxicity, organism-based; details: salmonella enterica subsp. enterica serovar typhimurium
Hamster [5] = test: Toxicity in Bio F1B hamster model of diet-induced atherosclerosis assessed as reduction in CE to FC ratio in adrenal gland at 1 to 30 mg/kg/day added to chow pellets; assay type: organism-based; details: cricetinae, in vivo, po
Hamster [6] = test: Antiatherosclerotic activity in Bio F1B hamster model of diet-induced atherosclerosis assessed as reduction in total plasma cholesterol at 30 mg/kg/day added to chow pellets relative to control; assay type: functional, Cricetinae; design: scale not given: the % may be the effect or the level left; in short: as §1
[7] = AUC (0 to infinity) in Sprague-Dawley rat at 30 mg/kg, po by LC/MS analysis; assay type: ADME, organism-based; design: dose 30 mg/kg, route oral, time infinity; details: in vivo
In short: (§2)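 Nonfasted male Sprague-Dawley rats (8 weeks old, n = 3) were given a single oral dose of 30 mg/kg in 0.05 N HCl solution. Heparin plasma was drawn from the forearm vein at 0.5, 1, 2, 4, 6 and 8 h. Samples were basified with NH4OH, spiked with internal standard, extracted with i-PrOH/n-hexane 5:95 and quantified by positive-ion ESI LC/MS on an RP8 column at 40 °C.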

Hamster [8] = test: Antiatherosclerotic activity in Bio F1B hamster model of diet-induced atherosclerosis assessed as reduction in lipid accumulation areas in aortic arch at 10 mg/kg/day added to chow pellets by oil red O staining based assay relative to control; assay type: functional, Cricetinae; design: scale not given: the % may be the effect or the level left; in short: as §1
[9] = Inhibition of ACAT in arterial homogenates isolated from 1% cholesterol fed New Zealand White rabbit assessed as reduction in cholesteryl oleate formation incubated for 5 mins in presence of [14C]-oleoyl-CoA and BSA complex by TLC method; assay type: tissue-based, Oryctolagus cuniculus
Salmonella typhimurium [10] = test: Genotoxicity in Salmonella typhimurium TA100 by Ames test; assay type: toxicity, organism-based; details: salmonella enterica subsp. enterica serovar typhimurium
[11] = Half life in Sprague-Dawley rat at 30 mg/kg, po by LC/MS analysis; assay type: ADME, organism-based; details: in vivo; in short: as §2
[12] = Cmax in Sprague-Dawley rat at 30 mg/kg, po by LC/MS analysis; assay type: ADME, organism-based; design: dose 30 mg/kg, route oral; details: in vivo; in short: as §2
Hamster [13] = test: Antiatherosclerotic activity in Bio F1B hamster model of diet-induced atherosclerosis assessed as reduction in CE to FC ratio in liver at 1 to 30 mg/kg/day added to chow pellets; assay type: functional, organism-based; details: Cricetinae
Oryctolagus cuniculus = organism: Oryctolagus cuniculus; details: New Zealand White
[14] = Chemical stability of the compound in acidic condition at 10 mg after 7 days by HPLC analysis; assay type: physicochemical; details: 168 h
Salmonella typhimurium [15] = test: Genotoxicity in Salmonella typhimurium TA1537 by Ames test; assay type: toxicity, organism-based; details: salmonella enterica subsp. enterica serovar typhimurium
Hamster [16] = test: Antiatherosclerotic activity in Bio F1B hamster model of diet-induced atherosclerosis assessed as reduction in total plasma cholesterol at 3 mg/kg/day added to chow pellets relative to control; assay type: functional, Cricetinae; design: scale not given: the % may be the effect or the level left; in short: as §1
Hamster [17] = test: Antiatherosclerotic activity in Bio F1B hamster model of diet-induced atherosclerosis assessed as reduction in lipid accumulation areas in aortic arch at 3 mg/kg/day added to chow pellets by oil red O staining based assay relative to control; assay type: functional, Cricetinae; design: scale not given: the % may be the effect or the level left; in short: as §1
[18] = Tmax in Sprague-Dawley rat at 30 mg/kg, po by LC/MS analysis; assay type: ADME, organism-based; details: in vivo; in short: as §2
Hamster [19] = test: Antiatherosclerotic activity in Bio F1B hamster model of diet-induced atherosclerosis assessed as reduction in CE to FC ratio in intestine at 1 to 30 mg/kg/day added to chow pellets; assay type: functional, organism-based; details: Cricetinae
Escherichia coli = test: Genotoxicity in Escherichia coli […] by Ames test; assay type: toxicity, organism-based
[20] = Inhibition of ACAT in New Zealand White rabbit intestinal microsomes assessed as reduction in cholesteryl oleate formation incubated for 3 mins in presence of [14C]-oleoyl-CoA and BSA complex by TLC method; design: species or system Oryctolagus cuniculus, Intestine
[21] = Solubility of the compound in 0.025N HCl; assay type: physicochemical
[22] = Solubility of the compound in pH 1.0 solution; assay type: physicochemical

Structure (SMILES): CC(C)c1cccc(C(C)C)c1NC(=O)NCC1(Cc2ccc(N(C)C)cc2)CCCC1.Cl
- solubility [1]: 6400 µg/mL

Structure (SMILES): CSc1cc(C)nc(SC)c1NC(=O)CN1CCN(CCSc2nc3ccccc3o2)CC1
- Activity (Salmonella typhimurium [2]): Non-Toxic
- Activity (Hamster [3]): 28%
- Activity (Salmonella typhimurium [4]): Non-Toxic
- Activity (Hamster [5]): Toxic
- Activity (Hamster [6]): 24%
- AUC(0-inf) [7]: 4120 ng·h/mL
- Activity (Hamster [8]): 32%
- pIC50 [9]: 7.48
- Activity (Salmonella typhimurium [10]): Non-Toxic
- half-life [11]: 606 min
- Cmax [12]: 158 ng/mL
- Activity (Hamster [13]): Active
- fIC50 (Oryctolagus cuniculus): 0.89 nM
- Stability [14]: Unstable
- Activity (Salmonella typhimurium [15]): Non-Toxic
- Activity (Hamster [16]): 73%
- Activity (Hamster [17]): 37%
- Tmax [18]: 2.8 h
- Activity (Hamster [19]): Active
- Activity (Escherichia coli): Non-Toxic
- pIC50 [20]: 7.54

Structure (SMILES): CN(C)c1ccc(NC(=O)N(Cc2cccc(CN(C(=O)Nc3ccc(N(C)C)cc3)C3CCCCCC3)c2)C2CCCCCC2)cc1.Cl.Cl
- solubility [21]: 10000 µg/mL

Structure (SMILES): CC(C)c1cccc(C(C)C)c1NC(=O)NCC1(Cc2ccc(N(C)C)cc2)CCCC1
- solubility [22]: 2180 µg/mL (≈ 5 mM)
